WT yeast gro inh: growth inhibition of WT yeast, mitochondrial fusion screen | AID 1362 | inhibition, % at 10 µM | mitochondrial fusion phenotypic screen, WT strain | actives 2.1% (n = 190,000); in the data active = inhibition above about 58%; tested in S. cerevisiae
TNAP act hi DEA: activators of human TNAP at high phosphate acceptor concentration. purified TNAP, CDP-star luminescence, 1 M DEA, 30 min; active compounds read high; 0 = EDTA background, 1 = DMSO-only activity. activation factor at 20 µM. 200,000 tested, under 10 active. AID 1136. P05186;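 active = activation factor at least 2 at 20 µM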
Target sequence (P05186 whole entry, looked up): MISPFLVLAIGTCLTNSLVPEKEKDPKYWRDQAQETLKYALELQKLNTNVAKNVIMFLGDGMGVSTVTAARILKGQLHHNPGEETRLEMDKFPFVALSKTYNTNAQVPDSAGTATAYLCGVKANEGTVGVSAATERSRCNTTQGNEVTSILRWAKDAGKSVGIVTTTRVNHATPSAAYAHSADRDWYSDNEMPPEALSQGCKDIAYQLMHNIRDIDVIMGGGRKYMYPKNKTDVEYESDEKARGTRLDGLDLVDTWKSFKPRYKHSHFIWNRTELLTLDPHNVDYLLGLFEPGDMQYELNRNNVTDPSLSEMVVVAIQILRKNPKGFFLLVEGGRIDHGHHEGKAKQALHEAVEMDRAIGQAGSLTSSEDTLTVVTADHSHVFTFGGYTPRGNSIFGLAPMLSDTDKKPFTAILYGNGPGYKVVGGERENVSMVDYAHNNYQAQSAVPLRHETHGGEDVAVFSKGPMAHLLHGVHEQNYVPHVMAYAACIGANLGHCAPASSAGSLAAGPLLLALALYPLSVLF
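Assay system: human TNAP; Input: enzyme diluted 1/800 final; Reagent: CDP-star luminogenic substrate at 100 µM final; Timing: 30 min, room temperature; Signal: luminescence; Evaluation: TNAP activation factor scaled between EDTA and DMSO control wells.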
TNAP inh noacc: TNAP (human) inhibition, acceptor-free conditions; P05186; purified TNAP, CDP-star luminescence, 30 min; inhibition, % at 20 µM; actives 0.26% (n = 200,000); AID 1012;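 active = tissue-nonspecific alkaline phosphatase inhibition above about 50% at 20 µM in the single-dose screen, limit read from the data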;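 also: 0% = DMSO negative control and 100% = EDTA positive control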
Arbovirus inh: blocks arbovirus infection; arbovirus infection cell-based antiviral screen; inhibition, % at 10 µM; actives 0.37% (n = 200,000); AID 1251; in the data active = inhibition above about 30%
TNAP inh hiacc: blocks human TNAP under high phosphate acceptor concentration. actives 0.03% (n = 200,000). inhibition, % at 20 µM. P05186. purified TNAP, CDP-star luminescence, 1 M DEA;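 active = over 50% inhibition of tissue-nonspecific alkaline phosphatase at 20 µM in the single-dose screen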;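 also: plate controls were DMSO wells for no effect and EDTA-quenched wells as full inhibition for full effect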
The depositor's hits bear a star. Hits are enriched below; roughly 2.6% of the tested compounds scored in any of these assays.

SMILES	WT yeast gro inh	TNAP act hi DEA	TNAP inh noacc	Arbovirus inh	TNAP inh hiacc
CCC1CCCCN1c1nc(-c2ccncc2)nc2ccccc12 (stereo not given)	27.5	1	-8.3	-16.0	2.5
CCn1c(SCC(=O)N/N=C(\C)c2ccco2)nnc1-c1ccccc1	3.4	1	-2.5	-4.0	-2.9
COC(=O)c1c(NC(NC(=O)C(C)C)C(Cl)(Cl)Cl)sc2c1CCCC2 (stereo not given)	76.6*	1	-4.1	-18.7	-1.7
CC1(c2ccc(Cl)cc2Cl)OCC(Cn2ccnc2)O1 (stereo not given)	72.6*	1	13.6	-24.3	-4.8
CCN1CCN(c2ccc(NC(=O)c3ccc4c(c3)OCO4)cc2)CC1	64.0*	1	-10.4	-9.4	-1.7
O=C(Nc1cccc(S(=O)(=O)Nc2ccccc2F)c1)c1ccc2ccccc2n1	86.7*	1.1	-23.1	11.6	-5.4
Cc1nnsc1C(=O)NNC(=O)Nc1ccccc1	8.4	1.1	0.0	-2.8	-6.6
O=c1cc(N2CCCCC2)c(-c2ccccc2)nn1Cc1ccc(Cl)cc1Cl	72.8*	1	-2.6	-46.5	-4.4
COc1cccc(C(C)NC(=S)NCc2ccc(Cl)cc2)c1 (stereo not given)	66.1*	1.1	-19.9	13.8	-5.1
CC(/C=C1\SC(=S)N(NC(=O)c2ccc(O)cc2)C1=O)=C\c1ccccc1	89.9*	0.9	12.1	7.1	7.1
C=C(C)c1nc(N)nc(N)n1	-1.9	1	-11.2	5.7	-3.1
CCCS(=O)(=O)c1c(S(=O)(=O)CCC)c2ccc(C(N)=O)cn2c1C(=O)c1ccc(OC)cc1	-8.4	1	-6.7	22.1	-2.9
CC1=NN(c2ccc(C)cc2C)C(=O)C1C(c1ccccc1)C1C(=O)N(c2ccc(C)cc2C)N=C1C (stereo not given)	73.3*	1.1	-2.8	-3.7	-7.6
O=C(COC(=O)c1ccc([N+](=O)[O-])s1)Nc1ncc(C(F)(F)F)cc1Cl	81.6*	1	-12.4	0.7	1.3
O=C(Nc1ccc(Br)cc1)Nc1ccccc1F	6.0	1	-8.4	6.5	-2.6
CC(NC(=O)OCc1ccccc1)C(=O)N1CC(O)CC1C(=O)O (stereo not given)	-2.6	0.9	-4.7	-1.7	6.0
COc1cc(-c2nnc(-c3ccc(N4CCOCC4)cc3)o2)cc(OC)c1OC	4.0	1.1	-13.6	47.7*	-7.2
CCOCCCNC(=S)N1CCCN(c2nc3c(C)c(C)ccc3cc2C#N)CC1	73.8*	1.1	-11.0	1.1	-5.7
O=C(COC(=O)COc1ccccc1Cc1ccccc1)Nc1cccnc1Cl	18.3	1	-3.1	9.0	0.6
O=[N+]([O-])c1ccccc1Nc1c2ccccc2nc2ccccc12	-14.2	0.9	6.8	2.4	9.1
O=S(Cc1ccc(Br)cc1)Cc1nnc(SCc2c(F)cccc2Cl)n1-c1ccccc1 (stereo not given)	76.9*	1.1	-11.3	-25.0	-7.0
CCOC(=O)N(C)OC(=O)Nc1ccc(Cl)c(Cl)c1	62.0*	1	9.6	24.7	-3.3
N#Cc1c(N2C(=O)Nc3ccccc3N2O)sc2c1CCCCCC2	-3.3	1	-9.9	35.0*	-3.2
CCCCc1nc(SCC(=O)Nc2ncccn2)n[nH]1	-7.5	1	58.4*	10.6	0.6
CCCC1CCc2c(sc(N)c2C(N)=O)C1 (stereo not given)	22.8	1	-8.4	3.3	-1.3
SMILES	WT yeast gro inh	TNAP act hi DEA	TNAP inh noacc	Arbovirus inh	TNAP inh hiacc
COc1cccc(N=Nc2c(N)[nH]n3c(=O)cc(-c4ccccc4)nc23)c1	9.4	0.9	6.5	-30.8	13.7
CC1CC(C)CN(c2nc(NCc3ccco3)nc(N)c2[N+](=O)[O-])C1 (stereo not given)	25.4	0.9	4.8	32.9*	7.4
CCOC(=O)c1c(C)oc2c1c(C(c1cccnc1)N1CCCCC1)c(O)c1ccccc12 (stereo not given)	70.7*	1	-2.6	-46.1	-2.8
CCCCCC(=O)Nc1ccc(S(=O)(=O)Nc2nccc(C)n2)cc1	4.9	1.1	-17.9	-1.4	-5.9
O=C(COC(=O)c1cccc(Br)c1)NCCC1=CCCCC1	2.8	1	-2.7	3.1	-2.4
O=c1cc(N2CCCCC2)c(-c2ccccc2)nn1Cc1cccc(Cl)c1	86.3*	1	-6.3	-7.7	-2.5
O=C(c1ccccc1)c1c[nH]c(C(=O)C(Cl)(Cl)Cl)c1	3.0	1	-7.5	-11.2	-1.9
O=C(NC1CC1)c1ccc2c(c1)C1C3CCC(C3)C1C(c1ccccc1)N2 (stereo not given)	71.2*	1	-23.3	-25.0	-2.2
COc1cc(/C=C2\SC(=S)N(Nc3ccccc3)C2=O)ccc1O	86.2*	0.4	44.5	-23.1	55.0*
Cc1ccc(NC2=NCC(=O)N2C2CCCC2)c(C)c1	5.5	1	-6.7	-3.7	0.6
O=C(Nc1nc(-c2cccs2)cs1)c1ccc(Cl)cc1	67.0*	1	-8.4	8.4	-0.5
CCCCSc1nnc(-c2ccccc2N)c(=O)[nH]1	25.0	1	-8.8	4.7	-1.7
COC(=O)CSc1nnc(CNc2ccc(Cl)cc2)n1-c1ccccc1	16.0	1	4.8	3.2	-0.9
OCCN(Cc1ccccc1)C(=S)NC1CCCCC1	5.2	1	7.1	1.9	-1.7
COc1ccc(/C=C(/C(=O)NCc2ccccc2)c2ccccc2)cc1	32.7	1	-22.0	-25.2	-1.3
Cc1cc(O)c(/C=N/OCc2ccc(Cl)cc2Cl)c(=O)o1	-2.8	1	-8.5	1.4	0.2
Cc1ccc(NC(=S)N(Cc2ccc(Br)cc2)Cc2ccc(C(=O)O)cc2)cc1C	67.5*	1	-8.1	-11.0	-1.6
COc1ccc(-c2ccnc3c(C(=O)O)cnn23)cc1	-21.6	1	-9.6	9.2	0.4
C=CCn1c(SCC(=O)Nc2cc(C)on2)nnc1C1COc2ccccc2O1 (stereo not given)	9.1	1	-9.1	0.1	-4.1
Cc1ccc2c(c1)c1c(n2CC(O)Cn2c(C)nc3ccccc32)CCCC1 (stereo not given)	-1.3	1.1	-11.1	8.9	-6.0
O=C(NCc1ccccn1)C(C(=O)c1cccc([N+](=O)[O-])c1)n1cc(Cl)ccc1=O (stereo not given)	-7.4	1	-2.2	17.7	-2.6
CCOc1ccc(NC(=S)NN(C)C(=S)Nc2ccc(OCC)cc2)cc1	65.4*	1	-157.3	-8.3	-4.9
CCOC(=O)c1ccc(NC(=O)NC(C)C2CCCO2)cc1 (stereo not given)	-15.8	1.1	-13.4	-1.5	-5.0
COC(=O)c1cc(-c2cccc(OC)c2)n[nH]1	4.3	1	46.4	4.9	-2.8
COc1ccccc1N1CCN(S(=O)(=O)Cc2ccccc2Cl)CC1	19.9	1.1	-10.4	-9.1	-5.4
COc1cc(CN2CCNC(=O)C2CC(=O)NCc2csc(C(C)C)n2)cc(OC)c1 (stereo not given)	-5.1	1.1	-13.3	-1.2	-6.6
O=C1/C(=C/c2cccnc2)SC(=S)N1CC1CCCO1 (stereo not given)	-13.2	1	-21.6	1.8	0.4
Nc1[nH]n2c(=O)c3c(nc2c1N=Nc1ccc(Cl)cc1)CCCC3	0.9	0.7	18.3	-22.7	25.5
O=C(CN1C(=O)CCC1=O)NNc1ccc2ccccc2c1	70.6*	1.1	-16.0	-22.6	-7.3
